Measured values taken from ChEMBL document CHEMBL3286292, “Synthesis and antimicrobial activity of amine linked bis- and tris-heterocycles” (2014).
Active and inactive are the calls of the source. The rule behind the calls is not given here.

How the values were obtained:
Assay type in all cases: functional
Staphylococcus aureus [1] = test: Antibacterial activity against Staphylococcus aureus assessed as growth inhibition at 50 ug/well after 24 hrs by agar well diffusion method; details: for zone of inhibition at 50 µg/disc: read-out: DIZ
Outline: (§1)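 Agar well diffusion on […] swabbed with a 24 h broth culture. Samples were dissolved in DMSO and loaded at three per-well amounts into 6 mm wells. Incubation was 37 °C for 24 h, then inhibition zone diameter was read in mm. DMSO served as the negative control. Runs were in duplicate and averaged.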

Klebsiella pneumoniae [2] = test: Antibacterial activity against Klebsiella pneumoniae assessed as growth inhibition after 24 hrs by broth dilution method
Outline: (§2)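 Tube broth dilution with fresh nutrient broth as diluent and a 24 h old bacterial culture. Compound dilutions were added to the tubes, which were incubated at 37 °C for 24 h. Solvent control without sample was run in parallel. MIC was the lowest concentration showing no visible turbidity.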

Pseudomonas aeruginosa [3] = test: Antibacterial activity against Pseudomonas aeruginosa assessed as growth inhibition at 50 ug/well after 24 hrs by agar well diffusion method; details: for zone of inhibition at 50 µg/disc: read-out: DIZ; outline: as §1
Bacillus subtilis [4] = test: Antibacterial activity against Bacillus subtilis assessed as growth inhibition at 100 ug/well after 24 hrs by agar well diffusion method; details: for zone of inhibition at 100 µg/disc: read-out: DIZ; outline: as §1
Bacillus subtilis [5] = test: Antibacterial activity against Bacillus subtilis assessed as growth inhibition at 25 ug/well after 24 hrs by agar well diffusion method; details: for zone of inhibition at 25 µg/disc: read-out: DIZ; outline: as §1
Staphylococcus aureus [6] = test: Antibacterial activity against Staphylococcus aureus assessed as growth inhibition after 24 hrs by broth dilution method; outline: as §2
Aspergillus niger [7] = test: Antifungal activity against Aspergillus niger assessed as inhibition of spore germination at 25 ug/well after 48 hrs by agar well diffusion method; details: for zone of inhibition at 25 µg/disc: read-out: DIZ
Outline: (§3)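 Well diffusion using 6 mm bored wells loaded with DMSO solutions at three per-well amounts, with a DMSO negative control. Plates were held at 28 °C for 48 h, then zone of inhibition diameter was measured in mm. Runs were in duplicate and averaged.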

Staphylococcus aureus [8] = test: Antibacterial activity against Staphylococcus aureus assessed as growth inhibition at 100 ug/well after 24 hrs by agar well diffusion method; details: for zone of inhibition at 100 µg/disc: read-out: DIZ; outline: as §1
Bacillus subtilis [9] = test: Antibacterial activity against Bacillus subtilis assessed as growth inhibition at 50 ug/well after 24 hrs by agar well diffusion method; details: for zone of inhibition at 50 µg/disc: read-out: DIZ; outline: as §1
Staphylococcus aureus [10] = test: Antibacterial activity against Staphylococcus aureus assessed as growth inhibition at 25 ug/well after 24 hrs by agar well diffusion method; details: for zone of inhibition at 25 µg/disc: read-out: DIZ; outline: as §1
Klebsiella pneumoniae [11] = test: Antibacterial activity against Klebsiella pneumoniae assessed as growth inhibition at 50 ug/well after 24 hrs by agar well diffusion method; details: for zone of inhibition at 50 µg/disc: read-out: DIZ; outline: as §1
Bacillus subtilis [12] = test: Antibacterial activity against Bacillus subtilis assessed as growth inhibition after 24 hrs by broth dilution method; outline: as §2
Pseudomonas aeruginosa [13] = test: Antibacterial activity against Pseudomonas aeruginosa assessed as growth inhibition at 25 ug/well after 24 hrs by agar well diffusion method; details: for zone of inhibition at 25 µg/disc: read-out: DIZ; outline: as §1
Klebsiella pneumoniae [14] = test: Antibacterial activity against Klebsiella pneumoniae assessed as growth inhibition at 100 ug/well after 24 hrs by agar well diffusion method; details: for zone of inhibition at 100 µg/disc: read-out: DIZ; outline: as §1
Pseudomonas aeruginosa [15] = test: Antibacterial activity against Pseudomonas aeruginosa assessed as growth inhibition at 100 ug/well after 24 hrs by agar well diffusion method; details: for zone of inhibition at 100 µg/disc: read-out: DIZ; outline: as §1
Pseudomonas aeruginosa [16] = test: Antibacterial activity against Pseudomonas aeruginosa assessed as growth inhibition after 24 hrs by broth dilution method; outline: as §2
Klebsiella pneumoniae [17] = test: Antibacterial activity against Klebsiella pneumoniae assessed as growth inhibition at 25 ug/well after 24 hrs by agar well diffusion method; details: for zone of inhibition at 25 µg/disc: read-out: DIZ; outline: as §1
Aspergillus niger [18] = test: Antifungal activity against Aspergillus niger assessed as inhibition of spore germination at 50 ug/well after 48 hrs by agar well diffusion method; details: for zone of inhibition at 50 µg/disc: read-out: DIZ; outline: as §3
Bacillus subtilis [19] = test: Bactericidal activity against Bacillus subtilis after 24 hrs
Pseudomonas aeruginosa [20] = test: Bactericidal activity against Pseudomonas aeruginosa after 24 hrs
Aspergillus niger [21] = test: Fungicidal activity against Aspergillus niger after 48 hrs
Aspergillus niger [22] = test: Antifungal activity against Aspergillus niger assessed as growth inhibition after 48 hrs by broth dilution method
Outline: (§4)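 Tube broth dilution with nutrient broth as diluent. Compound dilutions were added to fungal cultures and incubated at 28 °C for 48 h. A solvent control without sample was included. MIC was the lowest concentration with no visible growth or turbidity.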

Staphylococcus aureus [23] = test: Bactericidal activity against Staphylococcus aureus after 24 hrs
Penicillium chrysogenum [24] = test: Antifungal activity against Penicillium chrysogenum assessed as growth inhibition after 48 hrs by broth dilution method; outline: as §4
Klebsiella pneumoniae [25] = test: Bactericidal activity against Klebsiella pneumoniae after 24 hrs
Penicillium chrysogenum [26] = test: Fungicidal activity against Penicillium chrysogenum after 48 hrs

Structure (SMILES)	zone of inhibition at 50 µg/disc (Staphylococcus aureus [1]) [mm]	zone of inhibition at 100 µg/disc (Bacillus subtilis [4]) [mm]	zone of inhibition at 25 µg/disc (Bacillus subtilis [5]) [mm]	zone of inhibition at 25 µg/disc (Aspergillus niger [7]) [mm]	zone of inhibition at 100 µg/disc (Staphylococcus aureus [8]) [mm]	zone of inhibition at 50 µg/disc (Bacillus subtilis [9]) [mm]	zone of inhibition at 25 µg/disc (Staphylococcus aureus [10]) [mm]	zone of inhibition at 50 µg/disc (Klebsiella pneumoniae [11]) [mm]	zone of inhibition at 100 µg/disc (Klebsiella pneumoniae [14]) [mm]	zone of inhibition at 100 µg/disc (Pseudomonas aeruginosa [15]) [mm]	zone of inhibition at 25 µg/disc (Klebsiella pneumoniae [17]) [mm]	zone of inhibition at 50 µg/disc (Aspergillus niger [18]) [mm]	growth inhibition (GI) (Staphylococcus aureus [1])	growth inhibition (GI) (Pseudomonas aeruginosa [3])	growth inhibition (GI) (Bacillus subtilis [5])	growth inhibition (GI) (Aspergillus niger [7])	growth inhibition (GI) (Staphylococcus aureus [10])	growth inhibition (GI) (Pseudomonas aeruginosa [13])	growth inhibition (GI) (Pseudomonas aeruginosa [15])	growth inhibition (GI) (Klebsiella pneumoniae [17])	other results
O=C(N[C@H](CO)[C@H](O)c1ccc([N+](=O)[O-])cc1)C(Cl)Cl [CHLORAMPHENICOL]	33	38	32	31	35	34	30	40	42	30	38	33	–	–	–	–	–	–	–	–	MIC (Klebsiella pneumoniae [2]): 12.5 µg; zone of inhibition at 50 µg/disc (Pseudomonas aeruginosa [3]): 27 mm; MIC (Staphylococcus aureus [6]): 6.25 µg; MIC (Bacillus subtilis [12]): 6.25 µg; zone of inhibition at 25 µg/disc (Pseudomonas aeruginosa [13]): 25 mm; MIC (Pseudomonas aeruginosa [16]): 6.25 µg
c1ccc(-c2csc(Nc3cc(-c4ccccc4)n(-c4nc(-c5ccccc5)cs4)n3)n2)cc1	31	28	25	25	32	26	29	32	35	21	30	28	–	–	–	–	–	–	–	–	MIC (Klebsiella pneumoniae [2]): 50 µg; zone of inhibition at 50 µg/disc (Pseudomonas aeruginosa [3]): 18 mm; MBC (Bacillus subtilis [19]): 200 µg; MBC (Pseudomonas aeruginosa [20]): >200 µg; MFC (Aspergillus niger [21]): 100 µg; MIC (Staphylococcus aureus [6]): 12.5 µg; MIC (Aspergillus niger [22]): 25 µg; MBC (Staphylococcus aureus [23]): 50 µg; MIC (Penicillium chrysogenum [24]): 50 µg; MIC (Bacillus subtilis [12]): 50 µg; zone of inhibition at 25 µg/disc (Pseudomonas aeruginosa [13]): 17 mm; MIC (Pseudomonas aeruginosa [16]): 50 µg; MBC (Klebsiella pneumoniae [25]): >200 µg; MFC (Penicillium chrysogenum [26]): 200 µg
Cc1ccc(-c2coc(Nc3cc(-c4ccc(C)cc4)n(C(N)=S)n3)n2)cc1	–	8	–	–	6	7	–	7	8	–	–	6	inactive	inactive	inactive	inactive	inactive	inactive	inactive	inactive	–
CC(=O)N1CCN(c2ccc(OCC3COC(Cn4ccnc4)(c4ccc(Cl)cc4Cl)O3)cc2)CC1 (configuration not stated) [KETOCONAZOLE]	–	–	–	–	–	–	–	–	–	–	–	–	–	–	–	–	–	–	–	–	MIC (Aspergillus niger [22]): 6.25 µg; MIC (Penicillium chrysogenum [24]): 12.5 µg
NC(=S)N1N=C(Nc2nc(-c3ccc(Cl)cc3)c[nH]2)C[C@@H]1c1ccc(Cl)cc1	–	6	–	–	–	–	–	6	7	–	–	–	inactive	inactive	inactive	inactive	inactive	inactive	inactive	inactive	growth inhibition (GI) (Staphylococcus aureus [8]): inactive; growth inhibition (GI) (Bacillus subtilis [9]): inactive; zone of inhibition (Aspergillus niger [18]): inactive
NC(=S)N1N=C(Nc2nc(-c3ccc(Cl)cc3)cs2)C[C@@H]1c1ccc(Cl)cc1	–	–	–	–	–	–	–	–	–	–	–	–	inactive	inactive	inactive	inactive	inactive	inactive	inactive	inactive	growth inhibition (GI) (Bacillus subtilis [4]): inactive; growth inhibition (GI) (Staphylococcus aureus [8]): inactive; growth inhibition (GI) (Bacillus subtilis [9]): inactive; growth inhibition (GI) (Klebsiella pneumoniae [11]): inactive; growth inhibition (GI) (Klebsiella pneumoniae [14]): inactive; zone of inhibition (Aspergillus niger [18]): inactive
Clc1ccc(-c2coc(Nc3cc(-c4ccc(Cl)cc4)n(-c4nc(-c5ccc(Cl)cc5)cs4)n3)n2)cc1	18	21	16	11	21	18	17	19	22	13	17	12	–	–	–	–	–	–	–	–	zone of inhibition at 50 µg/disc (Pseudomonas aeruginosa [3]): 10 mm; zone of inhibition at 25 µg/disc (Pseudomonas aeruginosa [13]): 9 mm
NC(=S)N1N=C(Nc2nc(-c3ccccc3)cs2)C[C@@H]1c1ccccc1	–	–	–	–	–	–	–	–	–	–	–	–	inactive	inactive	inactive	inactive	inactive	inactive	inactive	inactive	growth inhibition (GI) (Bacillus subtilis [4]): inactive; growth inhibition (GI) (Staphylococcus aureus [8]): inactive; growth inhibition (GI) (Bacillus subtilis [9]): inactive; growth inhibition (GI) (Klebsiella pneumoniae [11]): inactive; growth inhibition (GI) (Klebsiella pneumoniae [14]): inactive; zone of inhibition (Aspergillus niger [18]): inactive
NC(=S)N1N=C(Nc2nc(-c3ccccc3)co2)C[C@@H]1c1ccccc1	–	–	–	–	–	–	–	–	–	–	–	–	inactive	inactive	inactive	inactive	inactive	inactive	inactive	inactive	growth inhibition (GI) (Bacillus subtilis [4]): inactive; growth inhibition (GI) (Staphylococcus aureus [8]): inactive; growth inhibition (GI) (Bacillus subtilis [9]): inactive; growth inhibition (GI) (Klebsiella pneumoniae [11]): inactive; growth inhibition (GI) (Klebsiella pneumoniae [14]): inactive; zone of inhibition (Aspergillus niger [18]): inactive
Cc1ccc(-c2c[nH]c(Nc3cc(-c4ccc(C)cc4)n(C(N)=S)n3)n2)cc1	12	13	9	14	14	10	10	12	14	7	10	15	–	inactive	–	–	–	inactive	–	–	–
NC(=S)N1N=C(Nc2nc(-c3ccccc3)c[nH]2)C[C@@H]1c1ccccc1	–	–	–	–	–	–	–	–	6	–	–	–	inactive	inactive	inactive	inactive	inactive	inactive	inactive	inactive	growth inhibition (GI) (Bacillus subtilis [4]): inactive; growth inhibition (GI) (Staphylococcus aureus [8]): inactive; growth inhibition (GI) (Bacillus subtilis [9]): inactive; growth inhibition (GI) (Klebsiella pneumoniae [11]): inactive; zone of inhibition (Aspergillus niger [18]): inactive
NC(=S)n1nc(Nc2nc(-c3ccc(Cl)cc3)cs2)cc1-c1ccc(Cl)cc1	26	26	22	20	29	25	24	28	31	18	26	22	–	–	–	–	–	–	–	–	zone of inhibition at 50 µg/disc (Pseudomonas aeruginosa [3]): 16 mm; zone of inhibition at 25 µg/disc (Pseudomonas aeruginosa [13]): 14 mm
